Source: ChEMBL document CHEMBL1123866, “Benzimidazole derivatives with atypical antiinflammatory activity” (J Med Chem, 1987)

These compounds were tested on Rattus norvegicus (assay: Antiinflammatory activity was evaluated for the compound in rat adjuvant arthritis model and the percent of inhibition was determined at 50 mg/kg dose administered orally). Details: route oral.
Format: functional
Procedure, shortened: (§1)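 Rats, ten per group, were dosed orally with a suspension in 1% acacia in distilled water, starting immediately after adjuvant injection and then once daily for 14 days in total. Foot volume of the noninjected hind paw was measured by mercury displacement to the lateral malleolus 24 h after the final dose. Percent inhibition of swelling was calculated against untreated arthritic controls.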

Row | Structure (SMILES) | inhibition in vivo at 50 mg/kg [%]
1 | Cc1ccc2[nH]c(S(=O)(=O)CC(F)(F)F)nc2c1 | 72

Each compound was assayed on Rattus norvegicus (assay: Anti-inflammatory activity (% inhibition of paw swelling)in rat adjuvant arthritis model at 25 mg/kg oral dose). Details: not given.
Format: functional
Procedure, shortened: as §1

Row | Structure (SMILES) | inhibition in vivo at 25 mg/kg [%]
2 | O=S(=O)(CC(F)(F)F)c1nc2cc(F)ccc2[nH]1 | 43
3 | O=S(=O)(CC(F)(F)F)c1nc2cc(Cl)c(Cl)cc2[nH]1 | 24
4 | O=S(=O)(c1nc2cc(Cl)ccc2[nH]1)C(F)(F)C(F)(F)F | 0
5 | O=S(=O)(CC(F)(F)F)c1nc2cc(Cl)ccc2[nH]1 | 28
6 | O=S(=O)(CC(F)(F)F)c1nc2cc(C(F)(F)F)ccc2[nH]1 | 0
7 | CCc1ccc2[nH]c(S(=O)(=O)CC(F)(F)F)nc2c1 | 34
8 | COC(=O)c1ccc2[nH]c(S(=O)(=O)CC(F)(F)F)nc2c1 | 11
9 | CCCc1ccc2[nH]c(S(=O)(=O)CC(F)(F)F)nc2c1 | 0
10 | Cc1ccc2[nH]c(S(=O)(=O)C(F)(F)C(F)(F)F)nc2c1 | 8
11 | Cc1cc2nc(S(=O)(=O)CC(F)(F)F)[nH]c2cc1C | 18
12 | CCS(=O)(=O)c1nc2cc(C)ccc2[nH]1 | 17
13 | O=S(=O)(c1nc2cc(Cl)ccc2[nH]1)C(F)(F)C(F)(F)C(F)(F)F | 0
14 | O=S(=O)(CC(F)(F)F)c1nc2ccccc2[nH]1 | 52
15 | CC(C)Cc1ccc(C(C)C(=O)O)cc1 (stereo not drawn) [IBUPROFEN] | 73
16 | Cc1cc2[nH]c(S(=O)(=O)CC(F)(F)F)nc2cc1F | 44
17 | Cc1ccc2[nH]c(S(=O)(=O)CC(F)(F)F)nc2c1 | 52

Each compound was assayed on Rattus norvegicus (assay: Antiinflammatory activity was evaluated for the compound in rat adjuvant arthritis model and the percent of inhibition was determined at 1 mg/kg dose administered orally). Details: po, read-out: Inhibition.

Row | Structure (SMILES) | inhibition in vivo at 1 mg/kg [%]
18 | COc1ccc2c(c1)c(CC(=O)O)c(C)n2C(=O)c1ccc(Cl)cc1 [INDOMETHACIN] | 69
